Experimental data as given in ChEMBL document CHEMBL3352730, “Synthesis and effects on cell viability of flavonols and 3-methyl ether derivatives on human leukemia cells” (Eur J Med Chem, 2014).
Calls of active or inactive are those of the source. The calls are words filed in the database; no cut-off is given here.

What was measured:
HL-60 [1] = test: Induction of cell cycle arrest in human HL60 cells assessed as accumulation at subG1 phase at 3 uM after 48 hrs by propidium iodide staining based flow cytometry (reference value: 3.7 +/- 0.1%); type: functional
HL-60 [2] = test: Induction of apoptosis in human HL60 cells assessed as increase in caspase 8 activity using IETD-pNA substrate at 10 uM after 24 hrs; type: functional
Method in brief: (§1)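 Cells were given 10 µM for 24 h. Lysates were assayed for cleavage of DEVD-pNA (caspase-3/7), IETD-pNA (caspase-8) and LEHD-pNA (caspase-9). Results are expressed as fold over control, from three independent experiments in triplicate.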

HL-60 [3] = test: Induction of apoptosis in human HL60 cells assessed as pro-caspase-9 cleavage by Western blotting method; type: functional, cell-based
Method in brief: (§2)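 Cells were exposed to a range of compound concentrations and harvested at 24 h. Lysates were immunoblotted for caspase proforms and cleaved forms, and for Bcl-2 family proteins.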

HL-60 [4] = test: Induction of cell cycle arrest in human HL60 cells assessed as accumulation at G2/M phase at 10 uM after 12 hrs by propidium iodide staining based flow cytometry (reference value: 18.5 +/- 0.5%); type: functional
HL-60 [5] = test: Induction of apoptosis in human HL60 cells assessed as increase in caspase 9 activity using LEHD-pNA substrate at 10 uM after 24 hrs; type: functional; method in brief: as §1
HL-60 [6] = test: Induction of cell cycle arrest in human HL60 cells assessed as accumulation at S phase at 1 uM after 48 hrs by propidium iodide staining based flow cytometry (reference value: 15.3 +/- 0.1%); type: functional
MOLT-3 [7] = test: Reduction in Bid expression in human MOLT3 cells by Western blotting method; type: functional, cell-based
Method in brief: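 Cells (HL-60, Molt-3 or U937) were incubated with increasing concentrations of compound and harvested at 24 h. Cell lysates were then immunoblotted for Bid and other Bcl-2 family members.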

U-937 [8] = test: Induction of cell cycle arrest in human U937 cells assessed as accumulation at G1 phase at 10 uM after 48 hrs by propidium iodide staining based flow cytometry (reference value: 51.9 +/- 0.9%); type: functional
[9] = molecular target: c-Jun N-terminal kinase, JNK (Homo sapiens) (UniProt P45983+P53779+P45984); test: Increase in JNK/SAPK phosphorylation in human HL60 cells at 10 to 30 uM after 2 to 6 hrs by Western blotting method; type: cell-based; conditions: HL-60
Method in brief: (§3)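 HL-60 cells were incubated for a time course. Extracts were immunoblotted with phospho-specific antibodies for ERK 1/2, JNK/SAPK and p38MAPK. Membranes were then stripped and reprobed for the total kinases as loading controls.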

U-937 [10] = test: Increase in TRAIL expression in human U937 cells at 10 30 uM after 24 hrs by immunoblotting method; type: functional, cell-based
Method in brief: (§4)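 HL-60 and U937 cells were treated with increasing concentrations for 24 h. Lysates were immunoblotted for TRAIL, DR4 and DR5.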

U-937 [11] = test: Induction of cell cycle arrest in human U937 cells assessed as accumulation at S phase at 1 uM after 48 hrs by propidium iodide staining based flow cytometry (reference value: 18.9 +/- 0.2%); type: functional
HL-60 [12] = test: Induction of apoptosis in human HL60 cells in presence of p38MAPK inhibitor SB203580 after 24 hrs by propidium iodide staining based flow cytometry; type: functional, cell-based
HL-60 [13] = test: Induction of cell cycle arrest in human HL60 cells assessed as accumulation at G1 phase at 1 uM after 12 hrs by propidium iodide staining based flow cytometry (reference value: 57.2 +/- 0.9%); type: functional
HL-60 [14] = test: Induction of cell cycle arrest in human HL60 cells assessed as accumulation at S phase at 3 uM after 24 hrs by propidium iodide staining based flow cytometry (reference value: 17.9 +/- 0.6%); type: functional
MOLT-3 [15] = test: Induction of apoptosis in human MOLT3 cells assessed as increase in caspase 3/7 activity using DEVD-pNA substrate at 10 uM after 24 hrs; type: functional, cell-based; method in brief: as §1
HL-60 [16] = test: Induction of cell cycle arrest in human HL60 cells assessed as accumulation at G2/M phase at 3 uM after 24 hrs by propidium iodide staining based flow cytometry (reference value: 22.5 +/- 0.9%); type: functional
U-937 [17] = test: Induction of cell cycle arrest in human U937 cells assessed as accumulation at S phase at 10 uM after 48 hrs by propidium iodide staining based flow cytometry (reference value: 18.9 +/- 0.2%); type: functional
HL-60 [18] = test: Induction of cell cycle arrest in human HL60 cells assessed as accumulation at G2/M phase at 3 uM after 48 hrs by propidium iodide staining based flow cytometry (reference value: 17.9 +/- 0.7%); type: functional
HL-60 [19] = test: Induction of cell cycle arrest in human HL60 cells assessed as accumulation at G2/M phase at 10 uM after 48 hrs by propidium iodide staining based flow cytometry (reference value: 17.9 +/- 0.7%); type: functional
HL-60 [20] = test: Induction of apoptosis in human HL60 cells assessed as pro-caspase-7 cleavage by Western blotting method; type: functional, cell-based; method in brief: as §2
HL-60 [21] = test: Increase in DR4 expression in human HL60 cells at 10 30 uM after 24 hrs by immunoblotting method; type: functional, cell-based; method in brief: as §4
[22] = molecular target: Mitogen-activated protein kinase; ERK1/ERK2 (Homo sapiens) (UniProt P27361+P28482); test: Increase in ERK1/2 phosphorylation in human HL60 cells at 10 to 30 uM after 2 to 6 hrs by Western blotting method; type: cell-based; conditions: HL-60; method in brief: as §3
U-937 [23] = test: Cytotoxicity against human U937 cells at 30 uM in presence of 0.5 ug/mL TRAIL incubated simultaneously with drug for 48 hrs by MTT assay; type: functional, cell-based
Method in brief: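 U937 cells, MTT viability read-out. One arm received TRAIL at 0.5 µg/mL together with compound at 30 µM for 48 h. The other arm had compound for 24 h, then TRAIL for 24 h. Three independent experiments, each in triplicate.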

HL-60 [24] = test: Induction of cell cycle arrest in human HL60 cells assessed as accumulation at G1 phase at 3 uM after 12 hrs by propidium iodide staining based flow cytometry (reference value: 57.2 +/- 0.9%); type: functional
U-937 [25] = test: Induction of apoptosis in human U937 cells assessed as increase in caspase 9 activity using LEHD-pNA substrate at 10 uM after 24 hrs; type: functional, cell-based; method in brief: as §1
HL-60 [26] = test: Induction of cell cycle arrest in human HL60 cells assessed as accumulation at G2/M phase at 1 uM after 12 hrs by propidium iodide staining based flow cytometry (reference value: 18.5 +/- 0.5%); type: functional
U-937 [27] = test: Induction of cell cycle arrest in human U937 cells assessed as accumulation at G2/M phase at 1 uM after 12 hrs by propidium iodide staining based flow cytometry (reference value: 24.2 +/- 1.2%); type: functional
HL-60 [28] = test: Induction of apoptosis in human HL60 cells assessed as pro-caspase-8 processing at 3 and 10 uM after 6 to 24 hrs by immunoblotting method; type: functional, cell-based
Method in brief: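 Kinetic and dose-response immunoblots. Cells were treated, harvested at the indicated times, and probed with antibodies that detect both procaspase-8/-9 and their cleaved fragments.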

MOLT-3 [29] = test: Induction of apoptosis in human MOLT3 cells assessed as pro-caspase-8 cleavage by Western blotting method; type: functional, cell-based; method in brief: as §2
HL-60 [30] = test: Induction of apoptosis in human HL60 cells assessed as pro-caspase-3 cleavage by Western blotting method; type: functional, cell-based; method in brief: as §2

Chain of Mitogen-activated protein kinase; ERK1/ERK2 (Homo sapiens) (P27361 whole entry, looked up): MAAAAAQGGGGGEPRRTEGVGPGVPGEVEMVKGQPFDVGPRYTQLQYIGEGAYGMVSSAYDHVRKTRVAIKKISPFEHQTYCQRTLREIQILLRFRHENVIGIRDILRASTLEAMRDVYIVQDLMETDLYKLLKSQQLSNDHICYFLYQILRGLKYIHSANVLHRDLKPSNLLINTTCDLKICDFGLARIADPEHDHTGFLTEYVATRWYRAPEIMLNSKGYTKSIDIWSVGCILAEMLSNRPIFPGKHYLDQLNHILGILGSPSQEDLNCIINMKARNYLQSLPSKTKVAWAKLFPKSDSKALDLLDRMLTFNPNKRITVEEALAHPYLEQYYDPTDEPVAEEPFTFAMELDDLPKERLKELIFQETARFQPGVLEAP
Chain of Mitogen-activated protein kinase; ERK1/ERK2 (Homo sapiens) (P28482 whole entry, looked up): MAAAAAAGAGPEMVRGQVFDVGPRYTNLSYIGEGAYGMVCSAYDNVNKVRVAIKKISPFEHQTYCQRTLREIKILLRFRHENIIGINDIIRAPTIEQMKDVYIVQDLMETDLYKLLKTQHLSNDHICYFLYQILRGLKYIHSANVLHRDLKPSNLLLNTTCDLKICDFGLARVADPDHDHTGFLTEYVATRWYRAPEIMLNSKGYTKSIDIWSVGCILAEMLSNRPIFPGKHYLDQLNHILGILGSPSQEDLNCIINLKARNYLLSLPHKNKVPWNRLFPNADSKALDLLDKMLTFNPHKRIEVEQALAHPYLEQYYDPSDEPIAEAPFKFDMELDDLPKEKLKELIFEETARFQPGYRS

In the case of O=c1c(O)c(-c2ccc(Br)cc2)oc2ccccc12, the Activity (HL-60 [1]) is reported as 14.3%, the “fold change (FC)” value (HL-60 [2]) is reported as 1.7 and the Activity (HL-60 [3]) is reported as “Active”. The Activity (HL-60 [4]) was 13.4%, the “fold change (FC)” value (HL-60 [5]) was 1.8 and the Activity (HL-60 [6]) was 15.5%. For the same compound, the Activity (MOLT-3 [7]) was “Active”, the Activity (U-937 [8]) was 41.4% and the Activity [9] was “Active”. The Activity (U-937 [10]) was “Active”, the Activity (U-937 [11]) was 19.6% and the Activity (HL-60 [12]) was “Active”. The Activity (HL-60 [13]) was 56.2%, the Activity (HL-60 [14]) was 17.6% and the Activity (MOLT-3 [15]) was “Active”. For the same compound, the Activity (HL-60 [16]) was 21.8%, the Activity (U-937 [17]) was 11.9% and the Activity (HL-60 [18]) was 18%. The Activity (HL-60 [19]) was 5.5%, the Activity (HL-60 [20]) was “Active” and the Activity (HL-60 [21]) was “Active”. For the same compound, the Activity [22] was “Active”, the Activity (U-937 [23]) was “Active” and the Activity (HL-60 [24]) was 56.7%. The Activity (U-937 [25]) was “Active”, the Activity (HL-60 [26]) was 19.4% and the Activity (U-937 [27]) was 25.1%. The Activity (HL-60 [28]) was “Active”, the Activity (MOLT-3 [29]) was “Active” and the Activity (HL-60 [30]) was “Active”.
